{"source": "ChEMBL document CHEMBL3286242", "about": "“Design, synthesis and biological evaluation of arylcinnamide hybrid derivatives as novel anticancer agents” (Eur J Med Chem, 2014)", "key": {"HeLa [1]": {"test_system": "HeLa", "assay": "Induction of intracellular ROS generation in human HeLa cells after 1 to 6 hrs by H2DCFDA staining-based flow cytometry", "assay_type": "functional, cell-based", "method_in_brief": "(§1)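 HeLa cells treated at various concentrations and times; ROS followed by flow cytometry with H2DCFDA or hydroethidine (HE, mainly superoxide).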"}, "HeLa [2]": {"test_system": "HeLa", "assay": "Induction of apoptosis in human HeLa cells assessed as reduction in Mcl-1 protein expression at 2.5 uM after 48 hrs by Western blotting analysis", "assay_type": "functional, cell-based", "method_in_brief": "(§2)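 HeLa cells treated at indicated concentrations and times; washed in cold PBS, lysed 30 min at 0 °C, cleared at 15 000 × g; 20 μg protein resolved on 7.5–15% gradient SDS-PAGE, blotted to PVDF, primary antibodies 2 h room temperature, peroxidase secondary 60 min, ECL detection; β-actin reprobe for loading.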"}, "LoVo": {"test_system": "LoVo", "assay": "Resistance ratio of IC50 for human LoVo/DX cells to IC50 for human LoVo cells", "assay_type": "functional", "method_in_brief": "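Ratio of IC50 in resistant line to IC50 in parental line (CEMVbl-100/CEM; LoVoDoxo/LoVo), each IC50 from 72 h MTT dose–response curves, ≥3 independent experiments.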"}, "Jurkat": {"test_system": "Jurkat", "assay": "Cytotoxicity against human Jurkat cells assessed as growth inhibition after 72 hrs by MTT assay", "assay_type": "functional, cell-based"}, "HeLa [3]": {"test_system": "HeLa", "assay": "Induction of apoptosis in human HeLa cells assessed as cell viability at 2.5 uM after 48 hrs by MTT assay in presence of reduced glutathione", "assay_type": "functional, cell-based", "method_in_brief": "(§3)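 HeLa cells exposed to 2.5 μM compound for 48 h with scavengers (NAC 100 μM, GSH 1 mM or DTT 1 mM, among others); viability by MTT; means ± SEM of four independent experiments, Student's t-test.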"}, "[4]": {"assay": "Cytotoxicity against human SEM cells assessed as growth inhibition after 72 hrs by MTT assay", "assay_type": "functional, cell-based"}, "CCRF-CEM": {"test_system": "CCRF-CEM", "assay": "Cytotoxicity against human CEM cells assessed as growth inhibition after 72 hrs by MTT assay", "assay_type": "functional, cell-based"}, "PBMC [5]": {"test_system": "PBMC", "assay": "Cytotoxicity against human resting PBMC assessed as growth inhibition after 72 hrs by MTT assay", "assay_type": "cell-based", "method_in_brief": "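Healthy-donor PBMC from Lymphoprep gradient, rested overnight in RPMI-1640/10% FBS; non-adherent cells at 5 × 10^5 cells/mL without PHA, treated 72 h with varying concentrations; viability by MTT; IC50 mean ± SEM, three separate experiments.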"}, "HeLa [6]": {"test_system": "HeLa", "assay": "Induction of apoptosis in human HeLa cells assessed as caspase-8 activation at 1 to 2.5 uM after 24 to 48 hrs by Western blotting analysis", "assay_type": "functional, cell-based", "method_in_brief": "as §2"}, "HeLa [7]": {"test_system": "HeLa", "assay": "Induction of apoptosis in human HeLa cells assessed as PARP cleavage at 1 to 2.5 uM by Western blotting analysis", "assay_type": "functional, cell-based", "details": "TDE = time-dependent effect", "method_in_brief": "as §2"}, "HeLa [8]": {"test_system": "HeLa", "assay": "Induction of apoptosis in human HeLa cells assessed as increase in Bak protein expression at 1 to 2.5 uM after 24 to 48 hrs by Western blotting analysis", "assay_type": "functional, cell-based"}, "HeLa [9]": {"test_system": "HeLa", "assay": "Induction of apoptosis in human HeLa cells assessed as reduction in Bcl-2 protein expression at 1 to 2.5 uM after 48 hrs by Western blotting analysis", "assay_type": "functional, cell-based", "method_in_brief": "as §2"}, "HeLa [10]": {"test_system": "HeLa", "assay": "Induction of apoptosis in human HeLa cells assessed as increase in Bid protein expression at 1 uM after 24 hrs by Western blotting analysis", "assay_type": "functional, cell-based"}, "HeLa [11]": {"test_system": "HeLa", "assay": "Induction of apoptosis in human HeLa cells at 0.62 to 5 uM after 24 to 48 hrs by Annexin V/FITC staining-based flow cytometry", "assay_type": "functional, cell-based", "method_in_brief": "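HeLa cells treated 24 or 48 h at indicated concentrations, then stained with annexin-V-FITC plus PI; flow cytometry with 488 nm excitation, 525 and 585 nm emission; live, early/late apoptotic and necrotic populations distinguished; means of three independent experiments.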"}, "MCF7": {"test_system": "MCF7", "assay": "Cytotoxicity against human MCF7 cells assessed as growth inhibition after 72 hrs by MTT assay", "assay_type": "functional, cell-based", "details": "MCF7, 72 h"}, "HeLa [12]": {"test_system": "HeLa", "assay": "Induction of apoptosis in human HeLa cells assessed as caspase-3 activation after 24 to 48 hrs by Western blotting analysis", "assay_type": "functional, cell-based", "method_in_brief": "as §2"}, "HeLa [13]": {"test_system": "HeLa", "assay": "Induction of DNA damage in human HeLa cells assessed as increase in gammaH2A.X protein expression at 1 to 2.5 uM after 24 hrs by Western blotting analysis", "assay_type": "functional, cell-based"}, "HeLa [14]": {"test_system": "HeLa", "assay": "Induction of apoptosis in human HeLa cells assessed as PARP cleavage after 24 to 48 hrs by Western blotting analysis", "assay_type": "functional, cell-based", "method_in_brief": "as §2"}, "[15]": {"assay": "Selectivity ratio of IC50 for human resting PBMC to IC50 for human CEM cells", "assay_type": "ADME, cell-based, CCRF-CEM", "details": "resting PBMC versus CEM cells, read-out: Ratio IC50"}, "HT-29": {"test_system": "HT-29", "assay": "Cytotoxicity against human HT-29 cells assessed as growth inhibition after 72 hrs by MTT assay", "assay_type": "functional, cell-based", "details": "HT-29, 72 h"}, "PBMC [16]": {"test_system": "PBMC", "assay": "Cytotoxicity against human PHA-stimulated PBMC assessed as growth inhibition after 72 hrs by MTT assay", "assay_type": "functional, cell-based"}, "HeLa [17]": {"test_system": "HeLa", "assay": "Induction of apoptosis in human HeLa cells assessed as cell viability at 2.5 uM after 48 hrs by MTT assay in presence of N-acetylcysteine", "assay_type": "functional, cell-based", "method_in_brief": "as §3"}, "HeLa [18]": {"test_system": "HeLa", "assay": "Induction of intracellular ROS generation in human HeLa cells at 1 to 5 uM after 1 to 6 hrs by hydroethidine staining-based flow cytometry", "assay_type": "functional, cell-based", "method_in_brief": "as §1"}, "HeLa [19]": {"test_system": "HeLa", "assay": "Induction of apoptosis in human HeLa cells assessed as caspase activation at 2.5 uM after 48 hrs in presence of pan-caspase inhibitor z-VAD.fmk", "assay_type": "functional, cell-based", "method_in_brief": "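HeLa cells given 2.5 μM compound for 48 h with or without 100 μM z-VAD.fmk pan-caspase inhibitor; viability measured; means ± SEM of three independent experiments, Student's t-test.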"}, "Tubulin (Bos taurus)": {"target": "Tubulin (Bos taurus) (UniProt Q6B856+Q862L2+Q862F3)", "assay": "Inhibition of bovine brain tubulin polymerization at 20 uM by turbidimetry", "method_in_brief": "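Purified bovine brain tubulin (10 μM) preincubated with compound in glutamate buffer at 30 °C, cooled to 0 °C, GTP added, then warmed to 30 °C in cuvettes; assembly followed turbidimetrically; concentrations up to 20 μM.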"}, "[20]": {"assay": "Cytotoxicity against human LoVo/DX cells assessed as growth inhibition after 72 hrs by MTT assay", "assay_type": "functional, cell-based"}, "[21]": {"assay": "Selectivity ratio of IC50 for human resting PBMC to IC50 for human Jurkat cells", "assay_type": "ADME, cell-based", "details": "resting PBMC versus Jurkat cells, read-out: Ratio IC50"}, "HeLa [22]": {"test_system": "HeLa", "assay": "Induction of apoptosis in human HeLa cells assessed as GSH depletion at 1 to 2.5 uM after 24 hrs by CMFDA staining-based flow cytometry in presence of N-acetylcysteine", "assay_type": "functional, cell-based", "method_in_brief": "(§4)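 HeLa cells treated 24 h with compound, alone or with 100 μM NAC; harvested and loaded with 5 μM CMFDA, 30 min at 37 °C; intracellular GSH read as CMFDA fluorescence by flow cytometry; means ± SEM.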"}, "HeLa [23]": {"test_system": "HeLa", "assay": "Induction of apoptosis in human HeLa cells assessed as caspase-3 activation at 1 to 2.5 uM by Western blotting analysis", "assay_type": "functional, cell-based", "details": "TDE = time-dependent effect", "method_in_brief": "as §2"}, "HeLa [24]": {"test_system": "HeLa", "assay": "Induction of apoptosis in human HeLa cells assessed as caspase-9 activation at 1 to 2.5 uM after 24 to 48 hrs by Western blotting analysis", "assay_type": "functional, cell-based", "method_in_brief": "as §2"}, "HeLa [25]": {"test_system": "HeLa", "assay": "Induction of apoptosis in human HeLa cells assessed as GSH depletion after 24 hrs by CMFDA staining-based flow cytometry", "assay_type": "functional, cell-based", "method_in_brief": "as §4"}, "HeLa [26]": {"test_system": "HeLa", "assay": "Cytotoxicity against human HeLa cells assessed as growth inhibition after 72 hrs by MTT assay", "assay_type": "functional, cell-based"}}, "note": "pIC50: −log10 of the molar value. Active and inactive are the calls of the source. The rule behind the calls is not given here.", "data": [{"smiles": "C=C(Br)C(=O)Nc1ccc(/C=C/C(=O)Nc2cc(OC)c(OC)c(OC)c2)cc1", "values": [{"measurement": "Activity", "setting": "HeLa [1]", "result": "Dose-dependent effect"}, {"measurement": "Activity", "setting": "HeLa [2]", "result": "Active"}, {"measurement": "Ratio IC50", "setting": "LoVo", "result": 0.6}, {"measurement": "pIC50", "setting": "Jurkat", "result": 6.39}, {"measurement": "Activity", "setting": "HeLa [3]", "result": "inactive"}, {"measurement": "pIC50", "setting": "[4]", "result": 6.96}, {"measurement": "pIC50", "setting": "CCRF-CEM", "result": 7.60}, {"measurement": "pIC50", "setting": "PBMC [5]", "result": 5.46}, {"measurement": "Activity", "setting": "HeLa [6]", "result": "Active"}, {"measurement": "Activity", "setting": "HeLa [7]", "result": "tde"}, {"measurement": "Activity", "setting": "HeLa [8]", "result": "inactive"}, {"measurement": "Activity", "setting": "HeLa [9]", "result": "Active"}, {"measurement": "Activity", "setting": "HeLa [10]", "result": "inactive"}, {"measurement": "Activity", "setting": "HeLa [11]", "result": "Active"}, {"measurement": "pIC50", "setting": "MCF7", "result": 5.52}, {"measurement": "Activity", "setting": "HeLa [12]", "result": "Dose-dependent effect"}, {"measurement": "Activity", "setting": "HeLa [13]", "result": "Active"}, {"measurement": "Activity", "setting": "HeLa [14]", "result": "Dose-dependent effect"}, {"measurement": "selectivity ratio", "setting": "[15]", "result": 10}, {"measurement": "pIC50", "setting": "HT-29", "result": 5.43}, {"measurement": "pIC50", "setting": "PBMC [16]", "result": 6.62}, {"measurement": "Activity", "setting": "HeLa [17]", "result": "inactive"}, {"measurement": "Activity", "setting": "HeLa [18]", "result": "inactive"}, {"measurement": "Activity", "setting": "HeLa [19]", "result": "inactive"}, {"measurement": "inhibition", "setting": "Tubulin (Bos taurus)", "result": "inactive"}, {"measurement": "pIC50", "setting": "[20]", "result": 5.86}, {"measurement": "selectivity ratio", "setting": "[21]", "result": 10}, {"measurement": "Activity", "setting": "HeLa [22]", "result": "inactive"}, {"measurement": "Activity", "setting": "HeLa [23]", "result": "tde"}, {"measurement": "Activity", "setting": "HeLa [24]", "result": "inactive"}, {"measurement": "Activity", "setting": "HeLa [25]", "result": "Dose-dependent effect"}, {"measurement": "pIC50", "setting": "HeLa [26]", "result": 6.31}]}]}
